High-throughput results (PubChem)
TRPC6 inhibitor: inhibitors of mouse TRPC6 channel | Q61143 | AID 2553 | B-score at 10 µM | 1.1% of 310,000 active | HEK293-TRPC6, membrane potential dye, ACh-evoked depolarization; stronger effect = lower value;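 active = B-score under library mean minus 3 SD, initial fluorescence not abnormally high, positive integrated signal ratio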;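 note: B-score derived from integrated fluorescence ratio over the kinetic read; more negative B-score means stronger inhibition of depolarization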
Target sequence (Q61143 whole entry, looked up): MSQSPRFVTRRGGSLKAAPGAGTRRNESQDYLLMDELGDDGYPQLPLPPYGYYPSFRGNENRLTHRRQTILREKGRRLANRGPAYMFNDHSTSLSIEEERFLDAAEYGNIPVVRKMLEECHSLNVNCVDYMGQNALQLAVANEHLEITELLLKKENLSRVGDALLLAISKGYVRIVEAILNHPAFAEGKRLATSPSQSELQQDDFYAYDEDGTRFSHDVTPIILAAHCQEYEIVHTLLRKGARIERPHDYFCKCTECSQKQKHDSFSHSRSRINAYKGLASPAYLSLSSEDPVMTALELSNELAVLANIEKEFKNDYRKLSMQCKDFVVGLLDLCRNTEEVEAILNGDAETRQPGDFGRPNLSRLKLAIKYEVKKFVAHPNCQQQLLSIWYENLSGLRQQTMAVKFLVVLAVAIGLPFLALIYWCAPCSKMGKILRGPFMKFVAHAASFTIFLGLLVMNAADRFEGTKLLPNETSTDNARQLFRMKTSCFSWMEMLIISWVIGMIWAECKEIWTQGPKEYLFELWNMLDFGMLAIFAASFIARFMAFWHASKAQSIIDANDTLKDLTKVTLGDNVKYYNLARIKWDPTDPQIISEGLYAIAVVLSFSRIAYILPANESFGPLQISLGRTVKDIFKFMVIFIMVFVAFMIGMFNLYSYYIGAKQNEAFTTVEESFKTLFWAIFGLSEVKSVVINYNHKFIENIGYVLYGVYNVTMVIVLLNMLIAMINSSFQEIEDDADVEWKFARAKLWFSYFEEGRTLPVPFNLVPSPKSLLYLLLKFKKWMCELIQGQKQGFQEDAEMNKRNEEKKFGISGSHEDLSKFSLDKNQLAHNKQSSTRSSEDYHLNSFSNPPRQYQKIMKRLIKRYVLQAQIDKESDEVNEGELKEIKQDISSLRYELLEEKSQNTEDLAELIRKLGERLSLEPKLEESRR
TRPC6 act: activates the mouse TRPC6 cation channel; HEK293-TRPC6 membrane potential dye fluorescence; stronger effect = higher value; 0.13% of 310,000 active; Q61143; B-score at 10 µM;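 active = B-score of the integrated fluorescence ratio above library mean plus 3 SD, and starting fluorescence ratio within library mean plus 5 SD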;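 note: higher score means more depolarization so channel activation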
TRPC4 PAM: allosterically enhances the mouse TRPC4 cation channel; B-score at 10 µM; Q9QUQ5; 0.42% of 310,000 active; HEK293 TRPC4beta/mu-opioid, DAMGO EC20, Fluo-4 Ca2+ flux; stronger effect = higher value;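 active = B-score of calcium response area above 5 SD of library B-scores, with initial fluorescence ratio within 5 SD of library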;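 note: B-score of integrated fluorescence ratio over time as area under calcium response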
TRPC4 act: activators of mouse TRPC4 channel; Q9QUQ5; B-score at 10 µM; HEK293 TRPC4beta/mu-opioid, Fluo4 calcium fluorescence; stronger effect = higher value; 0.49% of 310,000 active;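 active = B-score above 5 SD of library B-scores, and initial fluorescence ratio not above library mean plus 5 SD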;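 note: positive B-score marks a calcium rise read as TRPC4 activation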
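Assay system: HEK293 stable line with TRPC4beta plus mu-opioid receptor; schedule: 45 min room-temperature Fluo4 loading, 110 s read; technique: kinetic Fluo4 calcium fluorescence; evaluation: integrated baseline-normalised fluorescence ratio, converted to per-well B score; controls: buffer (low) and maximal DAMGO (high)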
TRPC4 block: blocks the mouse TRPC4 cation channel; Q9QUQ5; 0.39% of 300,000 active; B-score at 10 µM; AID 2247; HEK293 TRPC4beta/mu-opioid, DAMGO-evoked Fluo4 calcium flux; stronger effect = lower value;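 active = B-score over 3 SD under the library average, no early fluorescence shift, positive overall ratio signal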
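Signal: kinetic Fluo4 fluorescence imaging of calcium influx. Material: stable TRPC4beta/mu-opioid receptor HEK293 cells. Probe or stimulus: DAMGO in two steps, submaximal then maximal.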
TRPC4 sel inh 2: mouse TRPC4 off-target activity of TRPC6 inhibitors, second screen; shares compounds with TRPC6 inhibitor; AID 2776; HEK293 TRPC4/MOR, membrane potential dye fluorescence; channel activated by saturating DAMGO dose; inhibition, % at 10 µM; 42% of 920 active;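 active = compounds whose fluorescence signal differed from control wells by over 3 SD, either direction, in both duplicate plates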
TRPC4 spec: mouse TRPC4 off-target activity of TRPC6 inhibitors. shares compounds with TRPC6 inhibitor. HEK293 TRPC4/mu-opioid, membrane potential fluorescence. activity change, negative = inhibition, % at 10 µM. 61% of 920 active;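 active = rise or fall in signal beyond 3 SD of buffer-only wells in both replicate plates, either sign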;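 note: integrated kinetic ratio of fluorescence range over baseline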
HEK293 MPD ctr 2-1: second counter-screen for TRPC6 inhibitors: parental HEK293 cells | shares compounds with TRPC6 inhibitor | parental HEK293 membrane potential dye fluorescence; maximal acetylcholine challenge after compound addition | signal change vs control, % at 10 µM | 31% of 920 active;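 active = membrane potential signal moving either way by over 3 SD of the maximum-effect control, in both duplicate plates, meaning non-specific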
HEK293 MPD ctr-1: parental HEK293 nonspecific activity of TRPC6 inhibitors; 60% of 920 active; parental HEK293 membrane potential dye fluorescence; AID 2780; shares compounds with TRPC6 inhibitor; membrane potential signal change, % at 10 µM;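 active = membrane potential signal shifting up or down by more than 3 SD of buffer-only wells, on both duplicate plates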
HEK293 MPD ctr-2: counter-screen for TRPC6 modulators: effect in parental HEK293 cells. 51% of 2,400 active. membrane potential dye fluorescence. shares compounds with TRPC6 inhibitor. membrane potential signal change, % at 10 µM;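 active = membrane potential signal moves up or down beyond 5 SD from buffer-only wells, on both duplicate plates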
HEK293 MPD ctr 2-2: parental HEK293 nonspecific activity of TRPC6 modulators, second screen; shares compounds with TRPC6 inhibitor; membrane potential dye fluorescence; after compound, maximal acetylcholine stimulation; inhibition, % at 10 µM; 14% of 2,400 active; AID 488926;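 active = membrane potential signal drops by more than 5 SD from the mean control signal, in both duplicate plates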;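 note: plate controls were acetylcholine ECmax control wells for no effect and buffer only wells for full effect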
TRPC4 ctr mod: selectivity of TRPC6 modulators against mouse TRPC4; shares compounds with TRPC6 inhibitor; HEK293 TRPC4/mu-opioid, membrane potential fluorescence; percent change from control (negative = decrease, positive = increase), % at 10 µM; 69% of 2,400 active;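 active = membrane potential signal moved up or down beyond 5 SD of buffer control wells, in both duplicate plates, actives on both sides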;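 note: plate controls were assay buffer wells for no effect and DAMGO maximal-effect wells for full effect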
TRPC4/MOR inh 2: second selectivity test of TRPC6 modulators against mouse TRPC4; AID 488928; inhibition, % at 10 µM; 55% of 2,400 active; HEK293 TRPC4/mu-opioid, membrane potential dye fluorescence; stimulated with maximal-effect DAMGO; shares compounds with TRPC6 inhibitor;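 active = drop in membrane potential signal beyond 5 SD of the control wells in both duplicate plates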;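 note: TRPC4 counter screen for TRPC6 hits run under conditions tuned for TRPC6 not TRPC4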
TRPC6 block conf: confirmation of mouse TRPC6 inhibitors; shares compounds with TRPC6 inhibitor; HEK293-TRPC6, membrane potential dye, ACh-evoked depolarization; inhibition, % at 10 µM; 43% of 3,300 active;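 active = fluorescence ratio falls more than 5 SD below the full-stimulation control mean, in both duplicate runs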;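 note: integrated fluorescence ratio of peak minus minimum over baseline after agonist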
TRPC6 act confirm: mouse TRPC6 activator confirmation. shares compounds with TRPC6 inhibitor. HEK293-TRPC6 membrane potential dye fluorescence, FDSS. activation, % at 10 µM. 11% of 2,800 active. AID 488961;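 active = ratio signal rise beyond 5 SD above unstimulated control wells' mean, seen in both duplicate runs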;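 note: plate controls were buffer EC0 wells for no effect and acetylcholine ECmax response for full effect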
Active calls of the source: *; i = inactive; / = no result given. Rows were chosen to be rich in hits. Some 2.3% of all compounds tested hit in one or more screens of this group.

SMILES | TRPC6 inhibitor | TRPC6 act | TRPC4 PAM | TRPC4 act | TRPC4 block | HEK293 MPD ctr-2 | HEK293 MPD ctr 2-2 | TRPC4 ctr mod | TRPC4/MOR inh 2 | TRPC6 block conf | TRPC6 act confirm | others
COc1ccc(CSC2=NCCN2)cc1Br | i | i | i | i | i | / | / | / | / | / | /
CCc1ccc(OCC(=O)N2CC(C(N)=O)Oc3ccccc32)cc1 (configuration not stated) | i | i | i | i | i | / | / | / | / | / | /
CCc1nnc(NC(=O)CSC(=S)N2CCOCC2)s1 | -6.9* | i | i | i | i | i | i | i | i | i | i
C(#Cc1ccccc1)C[N+]1(CC#Cc2ccccc2)CCCCC1 | -9.1* | i | i | i | i | / | / | / | / | 66%* | i | TRPC4 sel inh 2=i;TRPC4 spec=-0.2%*;HEK293 MPD ctr 2-1=i;HEK293 MPD ctr-1=0.7%*
Clc1cccc(-c2nc(NCCN3CCOCC3)c3ccccc3n2)c1 | i | i | i | i | i | / | / | / | / | / | /
CC(C)N(c1ccccc1)c1ccc(NC(=S)NCCN(C)C)cc1 | -6.6* | i | i | i | i | i | i | i | 40%* | 46%* | i
N#Cc1c2n(c(=S)n(-c3ccccn3)c1=O)CCCCC2 | i | i | i | i | i | / | / | / | / | / | /
COc1cc(S(=O)(=O)N2CCN(c3ccccc3F)CC2)ccc1Cl | -5* | i | i | i | i | i | i | i | i | i | i
CCC(C)(C)NC(=O)C(c1ccccc1)N(Cc1cccs1)C(=O)Cn1nnc2ccccc21 (configuration not stated) | i | 15* | i | i | i | 119%* | i | 34%* | i | i | 44%*
N#Cc1c(-n2cccc2/C=N/O)sc2c1CCCC2 | -6.6* | i | i | i | i | / | / | / | / | 60%* | / | TRPC4 sel inh 2=i;TRPC4 spec=20%*;HEK293 MPD ctr 2-1=-30%*;HEK293 MPD ctr-1=18%*
CCOC(=O)c1cnc2ccc(C(=O)OC)cc2c1NCCc1ccc(OC)c(OC)c1 | i | i | i | i | i | / | / | / | / | / | /
Cc1cc(C)c2nc(N(CCCN(C)C)C(=O)C3=COCCO3)sc2c1 | i | i | i | i | i | / | / | / | / | / | /
